# System: T47D
# Experiment: Growth inhibition of human T47D cells
# Assay type: functional
# Outline: (§1)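 GI50 from a cell growth inhibition assay in T47D, HCT116 and SNU398 cells, run in 96-well format following an earlier protocol. Values are means of three or more experiments ± SEM.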
row,GI50 [nM],Structure (SMILES)
1,3300,CCOC(=O)C1=C(N)Oc2c(ccc3[nH]ccc23)C1c1cc(Br)c(OC)c(OC)c1 (stereo unspecified)
2,6,COc1cc(C2C(C#N)=COc3c2ccc2c3ccn2C)cc(Br)c1OC (stereo unspecified)
3,73,COc1cc(C2C(C#N)=COc3c2ccc2[nH]ccc32)cc(Br)c1OC (stereo unspecified)
4,66,COc1cc(C2C(C#N)=COc3cc(N(C)C)ccc32)cc(Br)c1OC (stereo unspecified)

# System: SNU-398
# Experiment: Induction of apoptosis in human SNU398 cells assessed as caspase activation by HTS assay
# Assay type: functional, cell-based
row,EC50 [nM],Structure (SMILES)
1,2200,CCOC(=O)C1=C(N)Oc2c(ccc3[nH]ccc23)C1c1cc(Br)c(OC)c(OC)c1 (stereo unspecified)
2,93,COc1cc(C2C(C#N)=C(NC(=O)Nc3ccccc3)Oc3cc(N(C)C)ccc32)cc(Br)c1OC (stereo unspecified)
3,34,COc1cc(C2C(C#N)=COc3c2ccc2c3ccn2C)cc(Br)c1OC (stereo unspecified)
4,52,COc1cc(C2C(C#N)=COc3c2ccc2[nH]ccc32)cc(Br)c1OC (stereo unspecified)
5,87,CCn1ccc2c3c(ccc21)C(c1cc(Br)c(OC)c(OC)c1)C(C#N)=CO3 (stereo unspecified)
6,77,COc1cc(C2C(C#N)=COc3cc(N(C)C)ccc32)cc(Br)c1OC (stereo unspecified)
7,190,COc1cc(C2C(C#N)=C(N3C(=O)CCC3=O)Oc3cc(N(C)C)ccc32)cc(Br)c1OC (stereo unspecified)
8,1000,COC(=O)C1=C(N)Oc2c(ccc3[nH]ccc23)C1c1cc(Br)c(OC)c(OC)c1 (stereo unspecified)

# System: SNU-398
# Experiment: Growth inhibition of human SNU398 cells
# Assay type: functional
# Outline: as §1
row,GI50 [nM],Structure (SMILES)
1,1600,CCOC(=O)C1=C(N)Oc2c(ccc3[nH]ccc23)C1c1cc(Br)c(OC)c(OC)c1 (stereo unspecified)
2,4,COc1cc(C2C(C#N)=COc3c2ccc2c3ccn2C)cc(Br)c1OC (stereo unspecified)
3,34,COc1cc(C2C(C#N)=COc3c2ccc2[nH]ccc32)cc(Br)c1OC (stereo unspecified)
4,17,COc1cc(C2C(C#N)=COc3cc(N(C)C)ccc32)cc(Br)c1OC (stereo unspecified)

# System: T47D
# Experiment: Induction of apoptosis in human T47D cells assessed as caspase activation by HTS assay
# Assay type: functional, cell-based
row,EC50 [nM],Structure (SMILES)
1,270,N#CC1=C(N)Oc2c(ccc3[nH]ccc23)C1c1ccccc1 (stereo unspecified)
2,3200,CCOC(=O)C1=C(N)Oc2c(ccc3[nH]ccc23)C1c1cc(Br)c(OC)c(OC)c1 (stereo unspecified)
3,68,COc1cc(C2C(C#N)=C(NC(=O)Nc3ccccc3)Oc3cc(N(C)C)ccc32)cc(Br)c1OC (stereo unspecified)
4,29,COc1cc(C2C(C#N)=COc3c2ccc2c3ccn2C)cc(Br)c1OC (stereo unspecified)
5,47,COc1cc(C2C(C#N)=COc3c2ccc2[nH]ccc32)cc(Br)c1OC (stereo unspecified)
6,70,CCn1ccc2c3c(ccc21)C(c1cc(Br)c(OC)c(OC)c1)C(C#N)=CO3 (stereo unspecified)
7,65,COc1cc(C2C(C#N)=COc3cc(N(C)C)ccc32)cc(Br)c1OC (stereo unspecified)
8,250,COc1cc(C2C(C#N)=C(N3C(=O)CCC3=O)Oc3cc(N(C)C)ccc32)cc(Br)c1OC (stereo unspecified)
9,1400,COC(=O)C1=C(N)Oc2c(ccc3[nH]ccc23)C1c1cc(Br)c(OC)c(OC)c1 (stereo unspecified)

# System: not listed separately
# Experiment: Inhibition of tubulin polymerization
row,IC50 [nM],Structure (SMILES)
1,3000,N#CC1=C(N)Oc2c(ccc3[nH]ccc23)C1c1ccccc1 (stereo unspecified)
2,< 500,COc1cc(C2C(C#N)=COc3c2ccc2c3ccn2C)cc(Br)c1OC (stereo unspecified)
3,< 500,COc1cc(C2C(C#N)=COc3c2ccc2[nH]ccc32)cc(Br)c1OC (stereo unspecified)

row,Structure (SMILES),IC50 [nM]
1,COc1cc(C2C(C#N)=C(N)Oc3c2ccc2[nH]ccc32)cc(Br)c1OC (stereo unspecified),500

# System: HCT-116
# Experiment: Growth inhibition of human HCT116 cells
# Assay type: functional
# Outline: as §1
row,GI50 [nM],Structure (SMILES)
1,4300,CCOC(=O)C1=C(N)Oc2c(ccc3[nH]ccc23)C1c1cc(Br)c(OC)c(OC)c1 (stereo unspecified)
2,6,COc1cc(C2C(C#N)=COc3c2ccc2c3ccn2C)cc(Br)c1OC (stereo unspecified)
3,53,COc1cc(C2C(C#N)=COc3c2ccc2[nH]ccc32)cc(Br)c1OC (stereo unspecified)
4,51,COc1cc(C2C(C#N)=COc3cc(N(C)C)ccc32)cc(Br)c1OC (stereo unspecified)

# System: HCT-116
# Experiment: Induction of apoptosis in human HCT116 cells assessed as caspase activation by HTS assay
# Assay type: functional, cell-based
row,EC50 [nM],Structure (SMILES)
1,3000,CCOC(=O)C1=C(N)Oc2c(ccc3[nH]ccc23)C1c1cc(Br)c(OC)c(OC)c1 (stereo unspecified)
2,84,COc1cc(C2C(C#N)=C(NC(=O)Nc3ccccc3)Oc3cc(N(C)C)ccc32)cc(Br)c1OC (stereo unspecified)
3,38,COc1cc(C2C(C#N)=COc3c2ccc2c3ccn2C)cc(Br)c1OC (stereo unspecified)
4,66,COc1cc(C2C(C#N)=COc3c2ccc2[nH]ccc32)cc(Br)c1OC (stereo unspecified)
5,150,CCn1ccc2c3c(ccc21)C(c1cc(Br)c(OC)c(OC)c1)C(C#N)=CO3 (stereo unspecified)
6,93,COc1cc(C2C(C#N)=COc3cc(N(C)C)ccc32)cc(Br)c1OC (stereo unspecified)
7,420,COc1cc(C2C(C#N)=C(N3C(=O)CCC3=O)Oc3cc(N(C)C)ccc32)cc(Br)c1OC (stereo unspecified)
8,660,COC(=O)C1=C(N)Oc2c(ccc3[nH]ccc23)C1c1cc(Br)c(OC)c(OC)c1 (stereo unspecified)
